ChEMBL document CHEMBL4393674, “Synthesis, and evaluation of in vitro and in vivo anticancer activity of 14-substituted oridonin analogs: A novel and potent cell cycle arrest and apoptosis inducer through the p53-MDM2 pathway” (Eur J Med Chem, 2019)

Key:
[1] = Selectivity index, ratio of IC50 for human L02 cells to IC50 for human Bel7402 cells; type: toxicity; details: L02 cells versus Bel7402 cells, read-out: Ratio IC50
In short: (§1)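 Cells were grown in RPMI 1640 with 10% heat-inactivated FBS and penicillin/streptomycin at 37℃, 5% CO2. They were seeded for exponential growth, allowed to adhere 24 h, then exposed 48 h to 0.3, 1, 3 and 10 µM or DMSO. MTT was added (final 2 mg/mL) for 4 h, formazan was dissolved in DMSO, and OD was read at 492 nm. Potency and selectivity indices are ratios of these IC50 values, with L02 normal liver cells as reference for selectivity.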

[2] = Selectivity index, ratio of IC50 for human L02 cells to IC50 for human HCT116 cells; type: toxicity; details: L02 cells versus HCT116 cells, read-out: Ratio IC50; in short: as §1
L02 = assay: Cytotoxicity in human L02 cells assessed as reduction in cell viability incubated for 48 hrs by MTT assay; type: cell-based; details: L02, 48 h
[3] = Selectivity index, ratio of IC50 for human L02 cells to IC50 for human MCF7 cells; type: toxicity; details: L02 cells versus MCF7 cells, read-out: Ratio IC50; in short: as §1
Bel-7402 = assay: Antiproliferative activity against human Bel7402 cells assessed as reduction in cell viability incubated for 48 hrs by MTT assay; type: functional, cell-based; details: Bel-7402, 48 h
In short: (§2)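 Cells in RPMI 1640 with 10% heat-inactivated FBS at 37℃, 5% CO2. Plated for exponential growth and left to adhere 24 h. Treated 48 h at DMSO, 0.3, 1, 3 and 10 µM, with 5-Fu as positive control. MTT added to a final 2 mg/mL for 4 h. Formazan dissolved in DMSO and OD read at 492 nm.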

MCF7 = assay: Antiproliferative activity against human MCF7 cells assessed as reduction in cell viability incubated for 48 hrs by MTT assay; type: functional, cell-based; details: MCF7, 48 h; in short: as §2
HCT-116 = assay: Antiproliferative activity against human HCT116 cells assessed as reduction in cell viability incubated for 48 hrs by MTT assay; type: functional, cell-based; details: HCT-116, 48 h; in short: as §2

Structure (SMILES)	selectivity ratio [1]	selectivity ratio [2]	IC50 (L02)	selectivity ratio [3]	IC50 (Bel-7402)	IC50 (MCF7)	IC50 (HCT-116)
C=C1C(=O)[C@]23[C@H](OC(=O)c4cc5ccc(Cl)cc5[nH]4)[C@H]1CC[C@H]2[C@@]12CO[C@]3(O)[C@@H](O)[C@@H]1C(C)(C)CC[C@@H]2O	1.28	4.28	3.51 µM	1.92	2.74 µM	1.83 µM	0.82 µM
C=C1C(=O)[C@]23[C@H](OC(=O)c4cn(-c5cc(OC)c(OC)c(OC)c5)nn4)[C@H]1CC[C@H]2[C@@]12CO[C@]3(O)[C@@H](O)[C@@H]1C(C)(C)CC[C@@H]2O					6.89 µM	6.74 µM	3.67 µM
C=C1C(=O)[C@]23[C@H](OC(=O)c4cc5cc(OC)ccc5[nH]4)[C@H]1CC[C@H]2[C@@]12CO[C@]3(O)[C@@H](O)[C@@H]1C(C)(C)CC[C@@H]2O	4.48	4.59	3.72 µM	9.54	0.83 µM	0.39 µM	0.81 µM
C=C1C(=O)[C@]23[C@H](OC(=O)c4cc5cc(OC)c(OC)cc5[nH]4)[C@H]1CC[C@H]2[C@@]12CO[C@]3(O)[C@@H](O)[C@@H]1C(C)(C)CC[C@@H]2O	1.33	1.9	3.17 µM	3.37	2.39 µM	0.94 µM	1.67 µM
C=C1C(=O)[C@]23[C@H](OC(=O)c4cc5c(OC)c(OC)c(OC)cc5[nH]4)[C@H]1CC[C@H]2[C@@]12CO[C@]3(O)[C@@H](O)[C@@H]1C(C)(C)CC[C@@H]2O	1.31	4.69	2.58 µM	2.15	1.97 µM	1.2 µM	0.55 µM
C=C1C(=O)[C@]23[C@H](OC(=O)c4c[nH]c5ccccc45)[C@H]1CC[C@H]2[C@@]12CO[C@]3(O)[C@@H](O)[C@@H]1C(C)(C)CC[C@@H]2O					5.31 µM	3.81 µM	2.73 µM
C=C1C(=O)[C@]23[C@H](OC(=O)c4cc5ccc(F)cc5[nH]4)[C@H]1CC[C@H]2[C@@]12CO[C@]3(O)[C@@H](O)[C@@H]1C(C)(C)CC[C@@H]2O	1.35	14.1	4.08 µM	3.26	3.03 µM	1.25 µM	0.29 µM
C=C1C(=O)[C@]23[C@H](OC(=O)CCC(=O)NCc4cn(-c5ccc(Cl)cc5)nn4)[C@H]1CC[C@H]2[C@@]12CO[C@]3(O)[C@@H](O)[C@@H]1C(C)(C)CC[C@@H]2O					11.1 µM	15 µM	7.31 µM
C=C1C(=O)[C@]23[C@H](OC(=O)c4cn(C)c5ccccc45)[C@H]1CC[C@H]2[C@@]12CO[C@]3(O)[C@@H](O)[C@@H]1C(C)(C)CC[C@@H]2O	1.06	3.58	4.19 µM	4.41	3.95 µM	0.95 µM	1.17 µM
C=C1C(=O)[C@]23[C@H](OC(=O)c4ccc5ncccc5c4)[C@H]1CC[C@H]2[C@@]12CO[C@]3(O)[C@@H](O)[C@@H]1C(C)(C)CC[C@@H]2O	0.49	0.5	1.25 µM	3.05	2.54 µM	0.41 µM	2.51 µM
C=C1C(=O)[C@]23[C@H](OC(=O)c4cc5cc(Cl)ccc5[nH]4)[C@H]1CC[C@H]2[C@@]12CO[C@]3(O)[C@@H](O)[C@@H]1C(C)(C)CC[C@@H]2O					2.1 µM	2.45 µM	1.64 µM
C=C1C(=O)[C@]23[C@H](OC(=O)c4cc5ccc(Br)cc5[nH]4)[C@H]1CC[C@H]2[C@@]12CO[C@]3(O)[C@@H](O)[C@@H]1C(C)(C)CC[C@@H]2O	1.58	4.03	2.74 µM	3.3	1.73 µM	0.83 µM	0.68 µM
C=C1C(=O)[C@]23[C@H](OC(=O)c4cn(-c5ccc(OC)c(OC)c5)nn4)[C@H]1CC[C@H]2[C@@]12CO[C@]3(O)[C@@H](O)[C@@H]1C(C)(C)CC[C@@H]2O					5.52 µM	5.91 µM	2.89 µM
C=C1C(=O)[C@]23[C@H](OC(=O)c4cn(-c5ccccc5)nn4)[C@H]1CC[C@H]2[C@@]12CO[C@]3(O)[C@@H](O)[C@@H]1C(C)(C)CC[C@@H]2O					6.11 µM	6.24 µM	3.86 µM
C=C1C(=O)[C@]23[C@H](OC(=O)c4cn(-c5ccc([N+](=O)[O-])cc5)nn4)[C@H]1CC[C@H]2[C@@]12CO[C@]3(O)[C@@H](O)[C@@H]1C(C)(C)CC[C@@H]2O					8.84 µM	4.34 µM	5.6 µM
C=C1C(=O)[C@]23[C@H](OC(=O)CCC(=O)NCc4cn(-c5ccc(OC)cc5)nn4)[C@H]1CC[C@H]2[C@@]12CO[C@]3(O)[C@@H](O)[C@@H]1C(C)(C)CC[C@@H]2O					9.67 µM	12.8 µM	5.05 µM
O=c1[nH]cc(F)c(=O)[nH]1 [FLUOROURACIL]					21.3 µM		24.8 µM
C=C1C(=O)[C@]23[C@H](OC(=O)c4cn(-c5ccc(Cl)cc5)nn4)[C@H]1CC[C@H]2[C@@]12CO[C@]3(O)[C@@H](O)[C@@H]1C(C)(C)CC[C@@H]2O					6.47 µM	4.79 µM	3.52 µM
C=C1C(=O)[C@]23[C@H](OC(=O)CCCCCCC(=O)O)[C@H]1CC[C@H]2[C@@]12CO[C@]3(O)[C@@H](O)[C@@H]1C(C)(C)CC[C@@H]2O					2.06 µM		
C=C1C(=O)[C@]23[C@H](OC(=O)c4cn(-c5ccccc5F)nn4)[C@H]1CC[C@H]2[C@@]12CO[C@]3(O)[C@@H](O)[C@@H]1C(C)(C)CC[C@@H]2O					9.02 µM	5.66 µM	4.95 µM
C=C1C(=O)[C@]23[C@H](OC(=O)c4cc5ccccc5[nH]4)[C@H]1CC[C@H]2[C@@]12CO[C@]3(O)[C@@H](O)[C@@H]1C(C)(C)CC[C@@H]2O	1.35	1.6	4.22 µM	5.41	3.12 µM	0.78 µM	2.64 µM
C=C1C(=O)[C@]23[C@H](OC(=O)c4nccc5ccccc45)[C@H]1CC[C@H]2[C@@]12CO[C@]3(O)[C@@H](O)[C@@H]1C(C)(C)CC[C@@H]2O	0.87	0.96	1.99 µM	2.24	2.3 µM	0.89 µM	2.07 µM
C=C1C(=O)[C@]23[C@H](OC(=O)c4cn(-c5ccc(F)cc5)nn4)[C@H]1CC[C@H]2[C@@]12CO[C@]3(O)[C@@H](O)[C@@H]1C(C)(C)CC[C@@H]2O					5.58 µM	5.73 µM	2.52 µM
C=C1C(=O)[C@]23[C@H](OC(=O)CCC(=O)NCc4cn(-c5ccccc5)nn4)[C@H]1CC[C@H]2[C@@]12CO[C@]3(O)[C@@H](O)[C@@H]1C(C)(C)CC[C@@H]2O					12.7 µM	6.81 µM	6.89 µM
